Marks after values point to notes of the source that are not given here.
Assays:
[1] = MAD study: plasma and urine pharmacokinetics; format: in vivo, human; conditions: for CLR (renal clearance), mean ± SD / CLR, geometric mean: MAD steady state
How it was run: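 Healthy males got oral doses for 14 days: 100 mg once daily fasted, or 100, 200 or 300 mg twice daily fed. Plasma was drawn pre-dose and […] on Day 1, pre-dose and at 3 h on Days 4, 7 and 12, and up to 120 h after the final Day 14 morning dose. Urine was collected over 24 h at steady state. LC–MS/MS, LLOQ 2 ng/mL; non-compartmental analysis.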

TNFα = conditions: in vitro; cited from earlier work
[2] = MAD Day 14, 100 mg BID fed, n = 6

## CN1C(=O)c2cccc(OC(F)F)c2[C@H]2C[C@@H]1c1nc3ccc(-c4cnc(C5(N)CCC5)nc4)cc3n12 [Balinatunfib]
[1]; MAD Day 14, 100 mg BID fed
  R ac (accumulation ratio), mean ± SD: 5.46 ± 0.951
  R ac Cmax (accumulation ratio based on C max), mean ± SD: 4.77 ± 0.730
  R ac, geometric mean: (5.38) [17]
  V z/F, geometric mean: (2,250) [51] L
  t max, median (min, max): 3.00 (1.00, 4.00) h
[1]; [2]
  t 1/2z, geometric mean: (23.6) [13] h
  t 1/2z, mean ± SD: 23.8 ± 3.18 ^g h
[1]; MAD Day 14, 100 mg QD fasted
  AUC0-tau, geometric mean: (1,680) [27] ng·h/mL
  AUC0-tau, mean ± SD: 1,750 ± 471 ng·h/mL
  C av, geometric mean: (70.0) [27] ng/mL
  C av, mean ± SD: 0.0729 ± 0.0196 µg/mL
  C max, geometric mean: (153) [31] ng/mL
  C max, mean ± SD: 0.161 ± 0.0492 µg/mL
  C trough, geometric mean: (35.2) [31] ng/mL
  C trough, mean ± SD: 0.0372 ± 0.0115 µg/mL
  CLss/F, geometric mean: (59.5) [37] L/h
  CLss/F, mean ± SD: 62.5 ± 23.4 L/h
  FLrel (relative fluctuation), geometric mean: (168) [20] %
  R ac (accumulation ratio), mean ± SD: 2.52 ± 0.431
  R ac Cmax (accumulation ratio based on C max), mean ± SD: 1.87 ± 0.400
  R ac, geometric mean: (2.50) [17]
  V z/F, geometric mean: (2,530) [38] L
  V z/F, mean ± SD: 2,700 ± 1,020 L
  t 1/2z, geometric mean: (29.5) [28] h
  t 1/2z, mean ± SD: 30.3 ± 8.43 h
  t max, median (min, max): 3.00 (2.00, 4.00) h
[1]; MAD Day 14, 200 mg BID fed
  AUC0-tau, geometric mean: (4,990) [37] ng·h/mL
  AUC0-tau, mean ± SD: 5,370 ± 2,010 ng·h/mL
  C av, geometric mean: (416) [37] ng/mL
  C av, mean ± SD: 0.448 ± 0.167 µg/mL
  C max, geometric mean: (511) [35] ng/mL
  C max, mean ± SD: 0.547 ± 0.193 µg/mL
  C trough, geometric mean: (349) [43] ng/mL
  C trough, mean ± SD: 0.383 ± 0.163 µg/mL
  CLss/F, geometric mean: (40.1) [47] L/h
  CLss/F, mean ± SD: 43.7 ± 20.6 L/h
  FLrel (relative fluctuation), geometric mean: (44.7) [27] %
  R ac (accumulation ratio), mean ± SD: 4.65 ± 0.654
  R ac Cmax (accumulation ratio based on C max), mean ± SD: 3.91 ± 0.612
  R ac, geometric mean: (4.60) [14]
  V z/F, geometric mean: (1,380) [62] L
  V z/F, mean ± SD: 1,590 ± 983 L
  t 1/2z, geometric mean: (23.9) [14] h
  t 1/2z, mean ± SD: 24.1 ± 3.28 h
  t max, median (min, max): 3.00 (2.00, 8.00) h
[1]; MAD Day 14, 300 mg BID fed
  AUC0-tau, geometric mean: (9,290) [27] ng·h/mL
  AUC0-tau, mean ± SD: 9,670 ± 2,650 ng·h/mL
  C av, geometric mean: (774) [27] ng/mL
  C av, mean ± SD: 0.806 ± 0.221 µg/mL
  C max, geometric mean: (947) [27] ng/mL
  C max, mean ± SD: 0.982 ± 0.261 µg/mL
  C trough, geometric mean: (639) [32] ng/mL
  C trough, mean ± SD: 0.676 ± 0.215 µg/mL
  CLss/F, geometric mean: (32.3) [37] L/h
  CLss/F, mean ± SD: 33.9 ± 12.7 L/h
  FLrel (relative fluctuation), geometric mean: (46.1) [29] %
  R ac (accumulation ratio), mean ± SD: 4.40 ± 1.22
  R ac Cmax (accumulation ratio based on C max), mean ± SD: 3.62 ± 0.861
  R ac, geometric mean: (4.25) [28]
  V z/F, geometric mean: (991) [29] L
  V z/F, mean ± SD: 1,030 ± 299 L
  t 1/2z, geometric mean: (21.3) [23] h
  t 1/2z, mean ± SD: 21.7 ± 4.92 h
  t max, median (min, max): 3.00 (2.00, 6.00) h
[1]; 100 mg BID fed
  CLR (renal clearance), mean ± SD: 5.16 ± 2.10 L/h
  CLR, geometric mean: (4.83) [41] L/h
[1]; 100 mg QD fasted
  CLR (renal clearance), mean ± SD: 5.53 ± 1.67 L/h
  CLR, geometric mean: (5.30) [30] L/h
[1]; 200 mg BID fed
  CLR (renal clearance), mean ± SD: 4.62 ± 0.862 L/h
  CLR, geometric mean: (4.55) [19] L/h
[1]; 300 mg BID fed
  CLR (renal clearance), mean ± SD: 4.92 ± 0.929 L/h
  CLR, geometric mean: (4.85) [19] L/h
[1]; after QD dosing
  accumulation: 2.52 fold
[1]; healthy participants
  apparent volume of distribution: > 1,000 L
TNFα
  concentration leading to 90% occupancy of TNFα [OCC90]: 16 nM

Reference: article PMC12166256 (Clinical Pharmacology and Therapeutics, 2025)
